Assay results as given in ChEMBL document CHEMBL1136028, “Design and synthesis of orally bioavailable inhibitors of inducible nitric oxide synthase. Part 1: synthesis and biological evaluation of dihydropyridin-2-imines” (Bioorg Med Chem Lett, 2002).

Assays:
Nitric oxide synthase 3 = molecular target: T1, Nitric oxide synthase 3 (Homo sapiens, UniProt P29474); assay: Inhibition of human endothelial Nitric Oxide Synthase expressed in Sf-21 cells; design: species or system Sf21
T1 sequence (P29474 whole entry): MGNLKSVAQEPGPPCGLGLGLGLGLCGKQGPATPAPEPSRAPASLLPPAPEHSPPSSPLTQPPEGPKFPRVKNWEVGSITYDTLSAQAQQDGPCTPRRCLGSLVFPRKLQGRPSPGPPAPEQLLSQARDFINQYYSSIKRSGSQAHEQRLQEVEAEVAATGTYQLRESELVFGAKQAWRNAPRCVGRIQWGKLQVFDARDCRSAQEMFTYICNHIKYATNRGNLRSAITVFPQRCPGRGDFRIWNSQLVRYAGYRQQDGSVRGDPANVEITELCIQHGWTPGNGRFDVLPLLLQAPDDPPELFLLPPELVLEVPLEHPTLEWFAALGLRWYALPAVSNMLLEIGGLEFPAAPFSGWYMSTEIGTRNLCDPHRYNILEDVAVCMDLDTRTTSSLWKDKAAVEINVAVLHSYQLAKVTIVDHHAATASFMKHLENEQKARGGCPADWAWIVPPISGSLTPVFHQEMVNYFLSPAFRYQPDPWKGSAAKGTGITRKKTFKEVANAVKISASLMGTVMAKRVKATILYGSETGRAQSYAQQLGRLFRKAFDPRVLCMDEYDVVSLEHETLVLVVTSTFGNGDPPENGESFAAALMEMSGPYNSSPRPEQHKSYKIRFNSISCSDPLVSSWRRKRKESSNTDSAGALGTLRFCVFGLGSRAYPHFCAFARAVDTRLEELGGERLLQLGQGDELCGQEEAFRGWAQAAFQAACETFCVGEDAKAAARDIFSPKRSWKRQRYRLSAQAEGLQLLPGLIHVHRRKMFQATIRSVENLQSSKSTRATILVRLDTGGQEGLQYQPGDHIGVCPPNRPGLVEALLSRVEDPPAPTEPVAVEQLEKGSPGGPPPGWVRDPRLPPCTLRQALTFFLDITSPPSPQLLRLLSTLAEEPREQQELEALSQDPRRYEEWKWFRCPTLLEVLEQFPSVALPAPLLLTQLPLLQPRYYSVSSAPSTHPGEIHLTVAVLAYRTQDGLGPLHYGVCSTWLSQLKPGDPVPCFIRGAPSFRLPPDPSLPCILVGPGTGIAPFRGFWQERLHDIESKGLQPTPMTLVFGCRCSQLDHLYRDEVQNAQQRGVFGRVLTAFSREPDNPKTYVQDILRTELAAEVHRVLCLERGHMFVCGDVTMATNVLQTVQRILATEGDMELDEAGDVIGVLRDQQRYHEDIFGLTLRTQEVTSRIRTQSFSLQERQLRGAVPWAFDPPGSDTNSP
How it was run: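 Human eNOS was overexpressed in Sf-21 insect cells by infection with baculovirus carrying heNOS cDNA, then partially purified on 2',5'-ADP-Sepharose. Activity was read as [14C]-L-arginine to L-citrulline conversion at several inhibitor and L-arginine levels. Ki and mode of inhibition came from Dixon and Lineweaver–Burk plots.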

[1] = molecular target: T2, Nitric oxide synthase, inducible (Mus musculus, UniProt P29477); assay: The concentration required for inhibition of Inducible nitric oxide synthase in mouse
T2 sequence (P29477 whole entry): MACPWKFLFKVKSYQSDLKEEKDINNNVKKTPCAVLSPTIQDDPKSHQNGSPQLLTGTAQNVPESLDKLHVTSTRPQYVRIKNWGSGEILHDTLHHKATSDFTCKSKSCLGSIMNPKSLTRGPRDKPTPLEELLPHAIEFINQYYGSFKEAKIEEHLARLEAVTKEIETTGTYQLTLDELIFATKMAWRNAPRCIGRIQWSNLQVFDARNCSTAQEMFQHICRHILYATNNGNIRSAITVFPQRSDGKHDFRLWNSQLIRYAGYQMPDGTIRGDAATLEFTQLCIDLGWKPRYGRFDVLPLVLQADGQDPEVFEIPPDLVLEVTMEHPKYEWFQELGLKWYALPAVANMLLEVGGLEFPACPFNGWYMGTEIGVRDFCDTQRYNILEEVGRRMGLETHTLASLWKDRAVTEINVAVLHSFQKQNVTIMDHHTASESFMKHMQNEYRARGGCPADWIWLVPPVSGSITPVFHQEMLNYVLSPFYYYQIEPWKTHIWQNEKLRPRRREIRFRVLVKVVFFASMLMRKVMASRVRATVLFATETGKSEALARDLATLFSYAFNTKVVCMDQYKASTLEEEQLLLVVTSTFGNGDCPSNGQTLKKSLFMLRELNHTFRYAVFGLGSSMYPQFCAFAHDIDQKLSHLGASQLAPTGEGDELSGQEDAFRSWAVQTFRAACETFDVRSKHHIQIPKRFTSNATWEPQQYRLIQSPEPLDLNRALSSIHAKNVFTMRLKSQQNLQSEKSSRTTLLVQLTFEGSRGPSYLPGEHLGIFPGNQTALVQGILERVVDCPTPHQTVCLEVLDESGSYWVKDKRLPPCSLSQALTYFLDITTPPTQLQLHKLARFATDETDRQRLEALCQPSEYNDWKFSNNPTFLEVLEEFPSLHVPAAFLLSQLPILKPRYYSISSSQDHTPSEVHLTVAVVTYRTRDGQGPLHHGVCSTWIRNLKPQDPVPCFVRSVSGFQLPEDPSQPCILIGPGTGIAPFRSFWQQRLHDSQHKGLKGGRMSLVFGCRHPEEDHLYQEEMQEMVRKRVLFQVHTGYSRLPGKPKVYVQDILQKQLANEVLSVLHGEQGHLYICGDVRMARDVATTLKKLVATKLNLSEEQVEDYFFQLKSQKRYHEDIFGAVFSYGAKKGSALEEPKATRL
How it was run: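 Enzyme was commercially purchased recombinant mouse iNOS, tested for inhibition by the test compounds.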

[2] = molecular target: T3, Nitric oxide synthase, inducible (Homo sapiens, UniProt P35228); assay: Concentration required to inhibit human Inducible nitric oxide synthase over expressed in A549 cells; format: cell-based
T3 sequence (P35228 whole entry): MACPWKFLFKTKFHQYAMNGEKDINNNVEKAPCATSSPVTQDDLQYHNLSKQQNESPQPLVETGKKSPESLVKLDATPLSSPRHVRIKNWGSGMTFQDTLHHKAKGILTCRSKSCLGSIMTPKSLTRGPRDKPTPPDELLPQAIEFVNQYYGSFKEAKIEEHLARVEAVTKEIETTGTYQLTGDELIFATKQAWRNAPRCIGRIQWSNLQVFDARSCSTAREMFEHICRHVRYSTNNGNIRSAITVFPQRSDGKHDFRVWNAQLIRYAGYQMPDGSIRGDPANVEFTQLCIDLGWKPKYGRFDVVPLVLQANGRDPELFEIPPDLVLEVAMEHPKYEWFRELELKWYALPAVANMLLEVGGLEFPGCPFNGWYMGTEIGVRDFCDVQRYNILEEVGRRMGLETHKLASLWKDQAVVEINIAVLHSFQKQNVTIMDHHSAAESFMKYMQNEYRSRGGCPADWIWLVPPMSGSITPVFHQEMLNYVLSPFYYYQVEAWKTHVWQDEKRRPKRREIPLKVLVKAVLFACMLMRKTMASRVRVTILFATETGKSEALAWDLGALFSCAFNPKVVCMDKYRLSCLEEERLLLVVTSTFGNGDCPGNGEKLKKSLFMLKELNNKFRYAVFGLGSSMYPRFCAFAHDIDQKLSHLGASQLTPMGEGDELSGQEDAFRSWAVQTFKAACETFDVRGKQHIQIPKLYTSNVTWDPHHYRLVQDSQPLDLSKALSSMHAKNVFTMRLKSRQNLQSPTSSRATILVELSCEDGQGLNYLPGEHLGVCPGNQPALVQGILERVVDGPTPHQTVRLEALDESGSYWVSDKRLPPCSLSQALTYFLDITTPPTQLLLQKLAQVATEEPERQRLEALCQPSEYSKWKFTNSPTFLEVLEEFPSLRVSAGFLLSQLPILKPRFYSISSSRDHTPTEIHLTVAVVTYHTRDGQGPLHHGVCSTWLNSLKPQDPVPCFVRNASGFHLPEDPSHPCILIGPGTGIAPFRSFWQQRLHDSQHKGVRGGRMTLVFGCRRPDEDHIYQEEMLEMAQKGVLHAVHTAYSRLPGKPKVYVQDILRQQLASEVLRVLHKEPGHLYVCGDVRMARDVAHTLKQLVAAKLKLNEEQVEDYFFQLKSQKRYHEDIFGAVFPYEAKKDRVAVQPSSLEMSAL
How it was run: (§1)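 Human iNOS was induced in A549 cells by LPS plus cytokines (10 ng/mL TNF-a, 5 ng/mL IL-1b, 100 ng/mL interferon-g), then partially purified on 2',5'-ADP-Sepharose. Activity was read as conversion of [14C]-L-arginine to L-citrulline at several inhibitor and L-arginine levels. Ki and mode of inhibition came from Dixon and Lineweaver–Burk plots.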

Mus musculus [3] = assay: The dose required for 50% inhibition of NOx accumulation in mice induced by LPS treatment after subcutaneous administration; format: functional; settings: sc, read-out: ID50 (the source's name)
Mus musculus [4] = assay: Maximum tolerated dose (MTD) at which no death was observed within 24 hr after intravenous administration.; format: functional
How it was run: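 Normal mice (mouse acute toxicity) given a single intravenous dose of test compound. MTD taken as the maximum dose at which no death was observed within 24 h after injection.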

[5] = Ratio of MTD/ID50 for NOx accumulation in mice; format: functional
How it was run: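 Balb/c mice, 7 weeks old, got LPS 10 mg/kg iv, then test compound or saline sc 3 h later. Plasma was taken from the abdominal aorta at 6 h, and NOx accumulated over 3 h was measured. ID50 is the sc dose halving LPS-induced NOx. MTD is the highest iv dose in normal mice with no death within 24 h. Ratio is MTD/ID50.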

[6] = molecular target: Nitric oxide synthase (inducible and endothelial) (Homo sapiens) (UniProt P35228+P29474); assay: Selectivity was evaluated as the rate of the IC50 values for heNOS and hiNOS.; format: protein assay
[7] = molecular target: T4, Nitric oxide synthase 3 (Homo sapiens) (UniProt P29474); assay: Selectivity was evaluated as the rate of the IC50 values for Endothelial Nitric Oxide Synthase and Inducible nitric oxide synthase
T4 sequence (whole entry): T1 sequence (P29474 whole entry)

[8] = molecular target: T3, Nitric oxide synthase, inducible; assay: Concentration required to inhibit Inducible nitric oxide synthase over expressed in A549 cells; format: cell-based; how it was run: as §1

IC50 (Nitric oxide synthase 3) [nM]	IC50 [2] [nM]	Ratio [6]	Ratio [7]	IC50 [8] [nM]	Compound	IC50 [1] [nM]	ED50 (Mus musculus [3]) [mg/kg]	MTD (Mus musculus [4]) [mg/kg]	Ratio [5]
520	–	–	1	510	CC1=CC(N)=NCC1C (centres undefined)	–	–	–	–
31000	2800	11.1	–	–	CC1(C)C=CC(N)=NC1	–	–	–	–
320	310	1	–	–	CC1=C(C)C(N)=NCC1	–	–	–	–
7400	1400	5.3	–	–	CC1=CC(N)=N[C@@H]2CCCC[C@H]12	–	–	–	–
510	170	3	–	–	CC1=CC(N)=N[C@@H]2CCC[C@H]12	–	–	–	–
440	700	0.6	–	–	CC1=CCN=C(N)C1	–	–	–	–
240	–	–	1.3	180	CC1=CC(N)=NC(C)C1 (centres undefined)	–	–	–	–

Second part, the compound before the results:

Compound	IC50 (Nitric oxide synthase 3) [nM]	IC50 [2] [nM]	Ratio [6]	Ratio [7]	IC50 [8] [nM]	IC50 [1] [nM]	ED50 (Mus musculus [3]) [mg/kg]	MTD (Mus musculus [4]) [mg/kg]	Ratio [5]
CC1=CC(N)=NCC1(C)C	2100	420	5	–	–	100	0.28	20	71
CCCC1CC(C)=CC(N)=N1 (centres undefined)	580	60	9.7	–	–	100	0.36	5	14
C=CCC1CC(C)=CC(N)=N1 (centres undefined)	–	–	7.2	–	–	25	0.16	5	–
CCC1=CC(=N)NCC1	1500	1200	1.3	–	–	–	–	–	–
CC1=CC(N)=NCC1	230	200	1.2	–	–	22	0.16	20	130
